Measured values from ChEMBL document CHEMBL1152736, “Synthesis and biological testing of thioalkane- and thioarene-spaced bis-beta-D-glucopyranosides” (Bioorg Med Chem, 2009).
Active and inactive are the calls of the source. No cut-off for these calls is given here.

Tests used:
Assay type in all cases: functional, cell-based
MOLT-3 [1] = assay: Induction of apoptosis in human MOLT3 cells at 10 uM after 24 hrs by fluorescence microscopy
In short: (§1)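 Cells exposed 24 h to DMSO vehicle or test agent at 10–75 µM. Stained with acridine orange; apoptosis scored morphologically by fluorescence microscopy, over 600 cells analyzed. % apoptosis = apoptotic cells / total cells counted × 100. Mean and SD of three determinations. Comparison with vehicle by Student's t-test (MOLT3) or Tukey HSD (U937).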

MOLT-3 [2] = assay: Induction of apoptosis in human MOLT3 cells after 24 hrs by fluorescence microscopy; in short: as §1
U-937 [3] = assay: Induction of apoptosis in human U937 cells after 24 hrs by fluorescence microscopy; in short: as §1
MOLT-3 [4] = assay: Stimulation of growth of human MOLT3 cells at 25 to 50 uM after 24 hrs
U-937 [5] = assay: Stimulation of growth of human U937 cells at 25 to 50 uM after 24 hrs
MOLT-3 [6] = assay: Reduction in viability of human MOLT3 cells at 75 uM after 24 hrs by MTS assay
In short: (§2)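 MTS colorimetric assay: 2 × 10⁴ cells in 100 µL RPMI-1640 with 5% FBS, 2 mM L-glutamine and penicillin–streptomycin, with compound or DMSO vehicle for 24 h. MTS reagent then added for 4 h and absorbance read at 490 nm. Mean and SD of three determinations. Comparison with vehicle by Student's t-test.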

U-937 [7] = assay: Induction of apoptosis in human U937 cells at 10 uM after 24 hrs by fluorescence microscopy; in short: as §1
U-937 [8] = assay: Reduction in viability of human U937 at 75 uM after 24 hrs by MTS assay; in short: as §2

In the case of `C=C(CO[C@@H]1O[C@H](COC(C)=O)[C@@H](OC(C)=O)[C@H](OC(C)=O)[C@H]1OC(C)=O)[S+]([O-])c1cccc([S+]([O-])C(=C)CO[C@@H]2O[C@H](COC(C)=O)[C@@H](OC(C)=O)[C@H](OC(C)=O)[C@H]2OC(C)=O)c1` (stereo partly drawn), the Activity (MOLT-3 [1]) is reported as “inactive”, the Activity (MOLT-3 [2]) is reported as “Dose-dependent effect” and the Activity (U-937 [3]) is reported as “Dose-dependent effect”. The Activity (MOLT-3 [4]) was “Active”, the Activity (U-937 [5]) was “Active” and the Activity (MOLT-3 [6]) was “Active”. For the same molecule, the Activity (U-937 [7]) was “inactive” and the Activity (U-937 [8]) was “Active”.
